Screening results: PubChem BioAssay, several laboratories
MT stabilizer = stabilizes microtubules in HeLa cells; HeLa tubulin immunostaining HCS, 24 h; share of cells brighter than vehicle mean+2SD; % tubulin-high responders, % at 10 µM; hit rate 0.83% among 200,000; AID 2205;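 active = plate Z-score above 3 for both tubulin-high and condensed-nucleus cell shares, with cell loss under 80%, at 10 µM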;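 also: anti alpha tubulin signal scored within the nucleus-defined area of each cell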
APP 5UTR inh = APP translation inhibition | SH-SY5Y APP 5'UTR-luciferase reporter, luminescence | inhibition, % at 2 µM | hit rate 0.82% among 190,000 | AID 1285;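 active = inhibition above a set limit, derived from the sample mean plus 3 SD, cut at about 45% in these data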
b-catenin transl = alters nuclear translocation of beta-catenin in HeLa cells. AID 1665. nuclear translocation activity, % at 5 µM. hit rate 0.3% among 190,000. immunofluorescence imaging;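 active = nuclear translocation activity above 50% at 5 µM, with a well cell count of 50 or more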;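 also: per-cell ratio of nuclear to cytoplasmic median beta-catenin stain intensity; plate controls were DMSO negative control for no effect and GSK-3 inhibitor IX positive control for full effect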
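System: HeLa cells, endogenous beta-catenin; compound dosing: 5 µM primary single dose, 0.1% DMSO, 0.02–20 µM confirmation series; incubation: 24 h compound exposure at 37°C, 5% CO2; signal: beta-catenin immunofluorescence imaging with DAPI; evaluation: % activation, nuclear-to-cytoplasmic median beta-catenin signal ratio per cell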
BaF3 tox = counter-screen for JAK2V617F inhibitors: parental Ba/F3 viability inhibitors | CellTiter-Glo ATP luminescence | inhibition, % at 5.6 µM | hit rate 1.1% among 220,000 | AID 1486;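 active = inhibition above a per-campaign cutoff, the mean inhibition of all tested compounds plus 3 SD, cut at about 27% in these data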;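 also: 0% = DMSO wells and 100% = JAK Inhibitor I control wells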
Ba/F3 V617F tox = lowers viability of Ba/F3 cells expressing EpoR and JAK2V617F; ATP luminescence; inhibition, % at 5.6 µM; hit rate 1.1% among 220,000; AID 1446;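 active = inhibition above the campaign mean plus 3 SD over all tested compounds, cut at about 24% in these data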;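 also: cytokine-independent growth of Ba/F3 cells driven by EpoR plus mutant JAK2; 0% = DMSO-treated cells and 100% = JAK inhibitor I control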
IEC-6 tox = counter-screen for KLF5 inhibitors: cytotoxicity in IEC-6 cells. hit rate 0.78% among 290,000. inhibition, % at 5 µM. IEC-6 cytotoxicity, luminescence viability. AID 1825; in the data active = inhibition above about 22%;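 also: 0% = plate median of test compound wells and 100% = cytotoxic reference compound wells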
Active calls of the source: *. Rows were chosen to be rich in hits. Some 2.2% of all compounds tested hit in one or more screens of this group.

How did Cc1cc(Nc2nc3ccccc3nc2Cl)n(-c2ccccc2C)n1 do in these assays?
MT stabilizer: 13*; APP 5UTR inh: 14; b-catenin transl: 1; BaF3 tox: 10; Ba/F3 V617F tox: -1; IEC-6 tox: 2

How did O=C(c1cccc(Br)c1)N1CCN(C(=O)N2CCOCC2)CC1 do in these assays?
MT stabilizer: 3; APP 5UTR inh: 63*; b-catenin transl: -1; BaF3 tox: -3; Ba/F3 V617F tox: -1; IEC-6 tox: -1

Results for Cc1ccc(/C=N/NC(=S)NC(C)C)o1 ?
MT stabilizer: 4; APP 5UTR inh: 72*; b-catenin transl: -5; BaF3 tox: 2; Ba/F3 V617F tox: 0; IEC-6 tox: -3

What do the screens show for `CC(=NCc1ccco1)c1c(C)[nH]n(-c2nc3ccccc3s2)c1=O`?
MT stabilizer: 2; APP 5UTR inh: -153; b-catenin transl: 0; BaF3 tox: 6; Ba/F3 V617F tox: 3; IEC-6 tox: -3

How did Cc1cccc(-c2nnc(NC(=O)c3ccco3)s2)c1 do in these assays?
IEC-6 tox: 0

What do the screens show for `COC(=O)C1=C(C)NC2=C(C(=O)c3ccccc32)C1c1cccc(OC)c1` (centres undefined)?
b-catenin transl: 1; BaF3 tox: 5; Ba/F3 V617F tox: -1; IEC-6 tox: 5

How did N=c1n(Cc2ccc(Cl)cc2)c2ccccc2n1CC(O)COc1ccccc1 (centres undefined) do in these assays?
MT stabilizer: 21*; APP 5UTR inh: -6; b-catenin transl: 6; BaF3 tox: 36*; Ba/F3 V617F tox: 12; IEC-6 tox: -5

How did CCCCCOC(=O)C1=C(C)NC(=O)NC1c1ccc2c(c1)OCO2 (centres undefined) do in these assays?
IEC-6 tox: -3

What do the screens show for `O=C(c1cccs1)N(Cc1cccc(F)c1)C1CCS(=O)(=O)C1` (centres undefined)?
IEC-6 tox: 2

How did Cn1cc(C(=O)C(=O)N2CCc3ccccc32)c2ccccc21 do in these assays?
IEC-6 tox: 3

What do the screens show for `N=C1C(c2nc3ccccc3s2)=C(O)CN1c1ccccc1`?
MT stabilizer: 28*; APP 5UTR inh: -17; b-catenin transl: 0; BaF3 tox: 4; Ba/F3 V617F tox: 3; IEC-6 tox: 14

Results for O=C(/C=C/c1ccc([N+](=O)[O-])s1)N1CCCC1 ?
MT stabilizer: 5; APP 5UTR inh: -27; b-catenin transl: 1; BaF3 tox: 3; Ba/F3 V617F tox: 1; IEC-6 tox: 1

Results for Cn1c(=O)n(C)c2cc(NS(=O)(=O)c3ccc4c(c3)CCCC4)ccc21 ?
MT stabilizer: 1; APP 5UTR inh: 2; BaF3 tox: 28*; Ba/F3 V617F tox: 25*; IEC-6 tox: 19

Results for O=[N+]([O-])c1ccc(NCc2ccccc2)nc1 ?
MT stabilizer: 1; APP 5UTR inh: -14; b-catenin transl: 1; BaF3 tox: 75*; Ba/F3 V617F tox: 32*; IEC-6 tox: 6

What do the screens show for `OCc1ccc(O)c2ncccc12`?
MT stabilizer: 2; APP 5UTR inh: 36; b-catenin transl: -1; BaF3 tox: 32*; Ba/F3 V617F tox: 67*; IEC-6 tox: -6

What do the screens show for `COc1ccc(CC(=O)Nc2cccc(-c3cn4ccccc4n3)c2)cc1`?
MT stabilizer: 3; APP 5UTR inh: 0; b-catenin transl: 0; BaF3 tox: 4; Ba/F3 V617F tox: -2; IEC-6 tox: -2

Results for O=C(NC(=S)NC1CCCCCCCCCCC1)c1cccnc1 ?
MT stabilizer: 1; APP 5UTR inh: 2; BaF3 tox: 65*; Ba/F3 V617F tox: -2; IEC-6 tox: -4

What do the screens show for `O=C(/C=C/c1ccccc1)Nc1ccc(Cl)cn1`?
MT stabilizer: 25*; APP 5UTR inh: -80; b-catenin transl: 3; BaF3 tox: 10; Ba/F3 V617F tox: 2; IEC-6 tox: 19

What do the screens show for `O=C(N/N=C/c1ccc(Cl)cc1)c1cc2c(s1)-c1ccccc1CC2`?
MT stabilizer: 35*; APP 5UTR inh: 0; b-catenin transl: -3; BaF3 tox: 8; Ba/F3 V617F tox: -1; IEC-6 tox: -1

Results for COc1ccc(CCn2nnc(-c3ccc(NC(C)=O)c(Cl)c3)n2)cc1 ?
MT stabilizer: 2; APP 5UTR inh: -4; b-catenin transl: 0; BaF3 tox: 59*; Ba/F3 V617F tox: -3; IEC-6 tox: -6
